Tests used:
[1] = tested on: B16F10 cells; test: Cellular uptake of NR-loaded micelles; type: cell-based; conditions: B16F10, flow cytometry, 1 h and 4 h
[2] = tested on: L929 cells; test: Cellular uptake of NR-loaded micelles; type: cell-based
In short: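 L929 cells (CD44-negative) grown 24 h in DMEM with 10% FBS, then medium replaced with free fluorescent marker NR or micelles loaded with NR at 0.2% drug loading. Incubated at 37 °C for 1, 4 and 8 h, washed thrice with PBS, and viewed by fluorescent inverted microscope. For flow cytometry at 1 and 4 h, cells were PBS-washed, trypsinised, resuspended in PBS, and read at 560/620 nm.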

Compound: CCN(CC)c1ccc2nc3c4ccccc4c(=O)cc-3oc2c1 [free NR, nile red]
- Intracellular NR concentrations, order [1]: HA-SS-ATRA21/NR micelles > HA-ATRA20/NR micelles > free NR > HA-SS-ATRA21/NR micelles treated with free-HA
- Fluorescence intensity of NR (cellular uptake) ([2]; L929 (CD44-negative), fluorescent inverted microscope): highest
- Fluorescence intensity of NR (cellular uptake) ([2]; L929, flow cytometry, 1 h and 4 h): highest

Source: paper PMC7032146 (Asian Journal of Pharmaceutical Sciences, 2018)
